Measured values as given in ChEMBL document CHEMBL1130401, “Retinoic acid conjugates as potential antitumor agents: synthesis and biological activity of conjugates with Ara-A, Ara-C, 3(2H)-furanone, and aniline mustard moieties” (J Med Chem, 1997).
In brackets after ≈: the same amount, converted by molar mass.

Tests used:
HL-60 [1] = experiment: Differentiating activity of compound in HL60 cells at conc 0.05 ug/mL; format: functional, Homo sapiens
Method in brief: (§1)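 10⁶ HL-60 cells were exposed to compound for 6 days, then resuspended in RPMI-1640 with 20% FBS and 2 mM L-glutamine. An equal volume of fresh NBT solution (2 mg/mL, with PMA 200 ng/mL in PBS pH 7.2) was added and incubated 40 min at 37 °C with shaking. Cells were chilled, pelleted and resuspended. Formazan-positive cells were counted by hemocytometer (≥200 cells scored). Untreated cultures served as controls.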

HL-60 [2] = experiment: The cytotoxic activity in HL-60 cells; format: functional, cell-based; conditions: Homo sapiens
Method in brief: (§2)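 HL-60 cells from ATCC. Each well received 7.5 × 10⁴ cells plus test compound. Cells grew for 72 h at 37 °C in humidified, CO₂-controlled air, with growth linear over this period. Cells were then counted in a Coulter counter. IC50 is the concentration that cut cell number by 50%.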

HL-60 [3] = experiment: Differentiating activity of compound in HL60 cells at conc 0.2 ug/mL; format: functional, Homo sapiens; method in brief: as §1
HL-60 [4] = experiment: Differentiating activity of compound in HL60 cells at conc 0.08 ug/mL; format: functional, Homo sapiens; method in brief: as §1
HL-60 [5] = experiment: Differentiating activity of compound in HL60 cells at conc 0.4 ug/mL; format: functional, Homo sapiens; method in brief: as §1
HL-60 [6] = experiment: Differentiating activity of compound in HL60 cells at conc 0.016 ug/mL; format: functional, Homo sapiens; method in brief: as §1
HL-60 [7] = experiment: Differentiating activity of compound in HL60 cells at conc 1.4 ug/mL; format: functional, Homo sapiens
HL-60 [8] = experiment: Differentiating activity of compound in HL60 cells at conc 2.8 ug/mL; format: functional, Homo sapiens
HL-60 [9] = experiment: Differentiating activity of compound in HL60 cells at conc 5.6 ug/mL; format: functional, Homo sapiens
HL-60 [10] = experiment: Differentiating activity of compound in HL60 cells at conc 0.5 ug/mL; format: functional, Homo sapiens; method in brief: as §1
HL-60 [11] = experiment: Differentiating activity of compound in HL60 cells at conc 2 ug/mL; format: functional, Homo sapiens; method in brief: as §1
HL-60 [12] = experiment: Differentiating activity of compound in HL60 cells at conc 0.32 ug/mL; format: functional, Homo sapiens; method in brief: as §1
HL-60 [13] = experiment: (§3) Differentiating activity of compound in HL60 cells at conc 4 ug/mL; format: functional, Homo sapiens; method in brief: as §1
HL-60 [14] = experiment: (§4) Differentiating activity of compound in HL60 cells at conc 1 ug/mL; format: functional, Homo sapiens; method in brief: as §1
HL-60 [15] = experiment: Differentiating activity of compound in HL60 cells at conc 0.0003 ug/mL; format: functional, Homo sapiens
HL-60 [16] = experiment: Differentiating activity of compound in HL60 cells at conc 0.03 ug/mL; format: functional, Homo sapiens
HL-60 [17] = experiment: Differentiating activity of compound in HL60 cells at conc 0.003 ug/mL; format: functional, Homo sapiens
HL-60 [18] = experiment: as §3; format: functional, Homo sapiens; remark: listed apart in the source
Method in brief: (§5)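 HL-60 (ATCC) cells exposed to compound for 6 days; 10⁶ cells resuspended in 1 mL RPMI-1640 with 20% FBS and 2 mM L-glutamine, mixed with 1 mL fresh NBT (2 mg/mL) containing PMA 200 ng/mL in PBS pH 7.2, 40 min at 37 °C shaking, ice-stopped, pelleted. Formazan-positive cells counted by hemocytometer light microscopy, ≥200 cells scored; value = % NBT-positive cells.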

HL-60 [19] = experiment: as §4; format: functional, Homo sapiens; method in brief: as §5; remark: listed apart in the source
HL-60 [20] = experiment: Cytotoxic activity in HL-60 cells; format: functional, cell-based; conditions: Homo sapiens; method in brief: as §2
HL-60 [21] = experiment: Differentiating activity of compound in HL60 cells at conc 10 ug/mL; format: functional, Homo sapiens; method in brief: as §1
HL-60 [22] = experiment: Differentiating activity of compound in HL60 cells at conc 50 ug/mL; format: functional, Homo sapiens; method in brief: as §1

CC1=C(/C=C/C(C)=C/C=C/C(C)=C/C(=O)Nc2ncnc3c2ncn3[C@@H]2O[C@H](CO)C(O)[C@@H]2O)C(C)(C)CCC1 (some centres not stated)
NBT positive cells (HL-60 [1]): 41% | IC50 (HL-60 [2]): < 0.32 µg/mL | NBT positive cells (HL-60 [3]): 46%

Nc1ccn([C@@H]2O[C@H](CO)[C@@H](O)[C@@H]2O)c(=O)n1 [CYTARABINE]
NBT positive cells (HL-60 [4]): 5% | NBT positive cells (HL-60 [5]): 20% | IC50 (HL-60 [2]): 0.029 µg/mL (≈ 0.119 µM) | NBT positive cells (HL-60 [6]): 8%

C[S+](C)[O-] [DIMETHYL SULFOXIDE]
NBT positive cells (HL-60 [7]): 12% | NBT positive cells (HL-60 [8]): 28% | NBT positive cells (HL-60 [9]): 53%

CC1=C(/C=C/C(C)=C/C=C/C(C)=C/C(=O)O[C@H]2C(O)[C@@H](CO)O[C@H]2n2cnc3c(N)ncnc32)C(C)(C)CCC1 (some centres not stated)
IC50 (HL-60 [2]): 1.96 µg/mL (≈ 3.57 µM) | NBT positive cells (HL-60 [10]): 34% | NBT positive cells (HL-60 [11]): 36%

CC1=C(/C=C/C(C)=C/C=C/C(C)=C/C(=O)OC/C=C(\C)C2=CC(=O)C(C)(C)O2)C(C)(C)CCC1
NBT positive cells (HL-60 [4]): 33% | IC50 (HL-60 [2]): < 0.32 µg/mL | NBT positive cells (HL-60 [12]): 34%

CC1=C(/C=C/C(C)=C/C=C/C(C)=C/C(=O)Nc2ccn([C@@H]3O[C@H](CO)C(O)[C@@H]3O)c(=O)n2)C(C)(C)CCC1 (some centres not stated)
NBT positive cells (HL-60 [4]): 29% | IC50 (HL-60 [2]): < 0.32 µg/mL | NBT positive cells (HL-60 [12]): 37%

CC1=C(/C=C/C(C)=C/C=C/C(C)=C/C(=O)NCCCNC(=O)/C=C(C)/C=C/C=C(C)/C=C/C2=C(C)CCCC2(C)C)C(C)(C)CCC1
NBT positive cells (HL-60 [13]): 65% | IC50 (HL-60 [2]): 3.71 µg/mL (≈ 5.81 µM) | NBT positive cells (HL-60 [14]): 33%

CC1=C(/C=C/C(C)=C/C=C/C(C)=C/C(=O)Nc2ncnc3c2ncn3[C@@H]2O[C@@H]3CO[Si](C(C)C)(C(C)C)O[Si](C(C)C)(C(C)C)OC3[C@@H]2O)C(C)(C)CCC1 (some centres not stated)
IC50 (HL-60 [2]): 2.08 µg/mL (≈ 2.63 µM) | NBT positive cells (HL-60 [10]): 31% | NBT positive cells (HL-60 [11]): 31%

CC1=C(/C=C/C(C)=C/C=C/C(C)=C/C(=O)O)C(C)(C)CCC1 [TRETINOIN]
NBT positive cells (HL-60 [15]): 34% | NBT positive cells (HL-60 [16]): 89% | NBT positive cells (HL-60 [17]): 67%

CC1=C(/C=C/C(C)=C/C=C/C(C)=C/C(=O)Nc2ccc(N(CCCl)CCCl)cc2)C(C)(C)CCC1
NBT positive cells (HL-60 [18]): 43% | IC50 (HL-60 [2]): 3.7 µg/mL (≈ 7.18 µM) | NBT positive cells (HL-60 [19]): 24%

CC1=C(/C=C/C(C)=C/C=C/C(C)=C/C(=O)Nc2ccn([C@@H]3O[C@@H]4CO[Si](C(C)C)(C(C)C)O[Si](C(C)C)(C(C)C)OC4[C@@H]3O)c(=O)n2)C(C)(C)CCC1 (some centres not stated)
NBT positive cells (HL-60 [1]): 44% | NBT positive cells (HL-60 [3]): 54% | IC50 (HL-60 [20]): < 0.32 µg/mL

Nc1ncnc2c1ncn2[C@@H]1O[C@H](CO)[C@@H](O)[C@@H]1O [VIDARABINE]
IC50 (HL-60 [2]): 20.9 µg/mL (≈ 78.2 µM) | NBT positive cells (HL-60 [21]): 9% | NBT positive cells (HL-60 [22]): 12%
